Laboratory results from ChEMBL document CHEMBL2177000, “Pharmacokinetic optimization of class-selective histone deacetylase inhibitors and identification of associated candidate predictive biomarkers of hepatocellular carcinoma tumor response” (J Med Chem, 2012).
Each block holds one compound with its values, some of them ahead of it. The source made the active and inactive calls. The calls are words filed in the database; no cut-off is given here.

What was measured:
SMMC-7721 [1] = experiment: Induction of apoptosis in human SMMC-7721 cells assessed as late apoptotic cell level at 5 uM incubated for 48 hrs by FITC/Annexin V staining based flow cytometry (reference value: 6.08%)
Mus musculus [2] = experiment: Cmax in BALB/C mouse at 10 mg/kg, po or 2 mg/kg, iv by LC-MS/MS method; assay type: ADME, organism-based; conditions: in vivo
Procedure, shortened: (§1)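 Female-unspecified BALB/C nude mice (15−20 g, N = 16 per arm); iv bolus 2 mg/kg in 5% DMSO/40% PEG400/55% saline and/or oral gavage 10 mg/kg as 0.445% microcrystalline cellulose microsuspension. Blood sampled at nine (iv) or eight (po) time points into sodium heparin tubes; plasma by LC-MS/MS; noncompartmental analysis.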

SMMC-7721 [3] = experiment: Induction of apoptosis in human SMMC-7721 cells assessed as early apoptotic cell level at 5 uM incubated for 48 hrs by FITC/Annexin V staining based flow cytometry (reference value: 2.61%)
Mus musculus [4] = experiment: Toxicity in human Bel7404 cells xenografted BALB/C mouse assessed as body weight loss at 100 mg/kg, po administered every other day for 4 weeks; conditions: in vivo, 672 h
Mus musculus [5] = experiment: Oral bioavailability in BALB/C mouse at 10 mg/kg by LC-MS/MS method; assay type: ADME, organism-based; conditions: in vivo
Procedure, shortened: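 Bioavailability from single-dose iv (2 mg/kg, 5% DMSO/40% PEG400/55% saline) and oral gavage (10 mg/kg, 0.445% microcrystalline cellulose microsuspension) studies in BALB/C nude mice (N = 16 per arm); plasma at eight (po) or nine (iv) time points, LC-MS/MS, noncompartmental analysis.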

MGC-803 = assay type: functional, Homo sapiens
SK-HEP1 = assay type: functional, Homo sapiens
SGC-7901 = assay type: functional, Homo sapiens
Mus musculus [6] = experiment: AUC in BALB/C mouse at 10 mg/kg, po or 2 mg/kg, iv by LC-MS/MS method; assay type: ADME, organism-based, Plasma; conditions: in vivo
Procedure, shortened: as §1

Mus musculus [7] = experiment: Up-regulation of CDKN1A gene expression in human hepatocellular carcinoma patient tumor xenografted in BALB/C mouse at 100 mg/kg, po administered every other day for 4 weeks by […]; assay type: functional, organism-based; set-up: dose 100 mg/kg
Procedure, shortened: (§2)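 Patient HCC tumor fragments (3 × 3 × 3 mm3) implanted subcutaneously in female BALB/c nu/nu mice; at ~200 (150−250) mm3 dosed orally Q2D 100 mpk in 15% Kleptose pH 4.5 tartaric buffer for about four weeks. Tumor RNA (TRIzol, DNase I) run on 22-gene qRT-PCR array, normalized to GAPDH/β-glucuronidase by ΔCt, fold change versus day 0.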

Mus musculus [8] = experiment: Inhibition of Class 1 histone deacetylase in human Bel7404 cells xenografted BALB/C mouse assessed as induction of histone H3 acetylation at 50 mg/kg, po qd for 4 weeks by Western blot method; conditions: Bel-7404
Mus musculus [9] = experiment: Up-regulation of CACNA1G gene expression in human hepatocellular carcinoma patient tumor xenografted in BALB/C mouse at 100 mg/kg, po administered every other day for 4 weeks by […]; assay type: functional, organism-based; set-up: dose 100 mg/kg
Procedure, shortened: as §2

Mus musculus [10] = experiment: Inhibition of Class 1 histone deacetylase in human Bel7404 cells xenografted BALB/C mouse assessed as induction of histone H3 acetylation at 100 mg/kg, po administered every other day for 4 weeks by Western blot method; conditions: Bel-7404
Mus musculus [11] = experiment: Up-regulation of TIMP3 gene expression in human hepatocellular carcinoma patient tumor xenografted in BALB/C mouse at 100 mg/kg, po administered every other day for 4 weeks by […]; assay type: functional, organism-based; set-up: dose 100 mg/kg
Procedure, shortened: as §2

Mus musculus [12] = experiment: Up-regulation of CDH1 gene expression in human hepatocellular carcinoma patient tumor xenografted in BALB/C mouse at 100 mg/kg, po administered every other day for 4 weeks by […]; assay type: functional, organism-based; set-up: dose 100 mg/kg
Procedure, shortened: as §2

Mus musculus [13] = experiment: Up-regulation of HIC1 gene expression in human hepatocellular carcinoma patient tumor xenografted in BALB/C mouse at 100 mg/kg, po administered every other day for 4 weeks by […]; assay type: functional, organism-based; set-up: dose 100 mg/kg
Procedure, shortened: as §2

Mus musculus [14] = experiment: Inhibition of Class 1 histone deacetylase in treatment non-responding human hepatocellular carcinoma patient tumor xenografted in BALB/C mouse assessed as induction of histone H3 acetylation at 100 mg/kg, po administered every other day for 4 weeks by immunohistochemistry; assay type: functional, organism-based; set-up: dose 100 mg/kg
Procedure, shortened: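 Patient-derived HCC xenografts in female nude mice given 100 mpk Q2D PO (15% Kleptose, pH 4.5 tartaric buffer); single dose on last day, tumors harvested 0 to 24 h post-dose. Paraffin sections, citrate pH 6.0 antigen retrieval, anti-Ac-H3 (Lys9) 1:200 overnight 4 °C, HRP/DAB; scored 0−3 independently by two pathologists.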

Mus musculus [15] = experiment: Up-regulation of CDKN2A gene expression in human hepatocellular carcinoma patient tumor xenografted in BALB/C mouse at 100 mg/kg, po administered every other day for 4 weeks by […]; assay type: functional, organism-based; set-up: dose 100 mg/kg
Procedure, shortened: as §2

Mus musculus [16] = experiment: Up-regulation of CDKN2B gene expression in human hepatocellular carcinoma patient tumor xenografted in BALB/C mouse at 100 mg/kg, po administered every other day for 4 weeks by […]; assay type: functional, organism-based; set-up: dose 100 mg/kg
Procedure, shortened: as §2

Mus musculus [17] = experiment: Up-regulation of CEBPA gene expression in human hepatocellular carcinoma patient tumor xenografted in BALB/C mouse at 100 mg/kg, po administered every other day for 4 weeks by […]; assay type: functional, organism-based; set-up: dose 100 mg/kg
Procedure, shortened: as §2

[18] = Clearance in human liver microsomes at 1 uM incubated for 10 mins by LC-MS/MS method; assay type: ADME, Microsome
Procedure, shortened: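 Liver microsomes (human or mouse, 0.5 mg/mL) in 100 mM potassium phosphate pH 7.4 with 1 μM compound, prewarmed 10 min at 37 °C, started with NADPH (10 mM); stopped at 0, 3, 6, 9, 15, 30 min with ice-cold methanol containing tolbutamide internal standard; LC-MS/MS. Hepatic clearance (mL/min/kg) calculated from intrinsic clearance.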

[19] = Volume of distribution at steady state in BALB/C mouse at 10 mg/kg, po or 2 mg/kg, iv by LC-MS/MS method; assay type: ADME, organism-based; set-up: unit not given here; conditions: in vivo, read-out: Vdss
Procedure, shortened: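 Single-dose PK: iv bolus 2 mg/kg in 5% DMSO/40% PEG400/55% saline and/or oral gavage 10 mg/kg as 0.445% microcrystalline cellulose microsuspension; BALB/C nude mice (15−20 g, N = 16 per arm) or male Sprague−Dawley rats (250 ± 20 g, N = 3). Blood at eight (po) or nine (iv) time points into sodium heparin, plasma by LC-MS/MS, noncompartmental analysis.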

Cmax (Mus musculus [2]): 893 ng/mL
F (Mus musculus [5]): 100%
GI90 (MGC-803): 2 µM
GI90 (SK-HEP1): 2.5 µM
GI90 (SGC-7901): 1.4 µM
AUC (Mus musculus [6]): 6316 ng·h/mL
SMILES: CN1C[C@H](C(=O)Nc2ccc(Cl)cc2)[C@@H](c2ccc(/C=C/C(=O)Nc3ccccc3N)cc2)C1 [listing 1 of 2 here]
Activity (SMMC-7721 [1]): 36.17%
Activity (SMMC-7721 [3]): 3.56%
Activity (Mus musculus [4]): < 10%

SMILES: CN1C[C@H](C(=O)Nc2ccc(Cl)cc2)[C@@H](c2ccc(/C=C/C(=O)Nc3ccccc3N)cc2)C1 [listing 2 of 2 here]
Activity (Mus musculus [7]): Active
inhibition (Mus musculus [8]): Active
Activity (Mus musculus [9]): Active
inhibition (Mus musculus [10]): Active
Activity (Mus musculus [11]): Active
Activity (Mus musculus [12]): inactive
Activity (Mus musculus [13]): inactive
inhibition (Mus musculus [14]): inactive
Activity (Mus musculus [15]): inactive
Activity (Mus musculus [16]): Active
Activity (Mus musculus [17]): Active

CLhep predicted at 1 µM [18]: 14 mL/min/kg
Vd [19]: 3
SMILES: CN1C[C@H](C(=O)Nc2ccc(Cl)cc2)[C@@H](c2ccc(/C=C/C(=O)Nc3ccccc3N)cc2F)C1 (racemic)
